This is an account of results in ChEMBL document CHEMBL4368906 (J Med Chem, 2019).

Experiment [1] concerns the target T1, Urotensin-2 receptor (Homo sapiens, UniProt Q9UKP6).
T1 sequence (Q9UKP6 whole entry): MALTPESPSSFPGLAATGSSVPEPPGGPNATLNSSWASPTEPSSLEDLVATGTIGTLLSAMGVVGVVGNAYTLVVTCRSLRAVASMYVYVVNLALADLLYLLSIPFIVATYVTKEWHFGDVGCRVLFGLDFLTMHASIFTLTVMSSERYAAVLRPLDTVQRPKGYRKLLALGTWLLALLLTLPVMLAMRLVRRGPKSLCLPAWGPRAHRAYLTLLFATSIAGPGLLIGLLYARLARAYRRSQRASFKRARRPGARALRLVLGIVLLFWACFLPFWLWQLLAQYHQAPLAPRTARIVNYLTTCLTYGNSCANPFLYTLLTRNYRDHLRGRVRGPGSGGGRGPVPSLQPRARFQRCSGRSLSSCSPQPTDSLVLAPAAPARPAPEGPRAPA
Description: Displacement of [125I]-URP or human [125I[-urotensin-2 from human urotensin 2 receptor expressed in HEK293 or CHOK1 cells after 2 hrs by gamma-counting assay. The class given is cell-based. On the technique in general: Loss of bound radioactivity is the signal in a displacement assay; it reports binding, not function.

The target of experiment [2] is T2, Urotensin-2 receptor (Rattus norvegicus) (UniProt P49684).
T2 sequence (whole entry): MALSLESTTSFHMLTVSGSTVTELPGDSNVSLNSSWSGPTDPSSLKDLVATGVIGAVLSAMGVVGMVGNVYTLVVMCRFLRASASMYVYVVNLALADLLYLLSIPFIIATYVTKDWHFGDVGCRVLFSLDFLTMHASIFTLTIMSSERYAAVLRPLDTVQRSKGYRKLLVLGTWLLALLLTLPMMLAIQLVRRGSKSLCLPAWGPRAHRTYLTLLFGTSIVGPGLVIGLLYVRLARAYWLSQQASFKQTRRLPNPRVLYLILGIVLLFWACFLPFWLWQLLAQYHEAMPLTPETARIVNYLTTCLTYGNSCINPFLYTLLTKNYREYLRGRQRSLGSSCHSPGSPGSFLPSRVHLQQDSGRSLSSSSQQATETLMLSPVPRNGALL
Description: Agonist activity at urotensin 2 receptor in Sprague-Dawley rat thoracic aortic ring assessed as induction of contraction at 10 uM relative to KCl-induced contraction. In a few lines:
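Male Sprague-Dawley rats, 250-300 g. Aortic rings were held in a 5-mL organ bath of oxygenated Krebs-Henseleit buffer. Each vessel was first challenged with KCl, 40 mM final in the bath. Peptides were added cumulatively from 10−11 to 10−5 M. Each contraction was taken as a percentage of the KCl response, divided by the response to hU-II (10−7 M).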

For experiment [3], the target named is T1, Urotensin-2 receptor. Description: Agonist activity at urotensin 2 receptor (unknown origin) expressed in HEK293 cells co-expressing Gq-polycistronic BRET biosensor assessed as induction of Gq activation measured for 5 mins by luminescence detection based BRET assay. The class given is cell-based. For orientation: In BRET a luciferase serves as donor, and the signal depends on an acceptor being close.

As to `CC(C)[C@H](NC(=O)[C@@H]1CSSC[C@H](NC(=O)[C@H](C)N)C(=O)N[C@@H](Cc2ccccc2)C(=O)N[C@@H](Cc2c[nH]c3ccccc23)C(=O)N(C)[C@@H](CCCCN)C(=O)N[C@@H](Cc2ccc(O)cc2)C(=O)N1)C(=O)O`, in experiment [1], the Ki was 1510 nM. In experiment [2], the Activity worked out at 22%.

In turn, `CC(C)[C@H](NC(=O)[C@@H]1CSSC[C@H](NC(=O)[C@H](C)N)C(=O)N(C)[C@@H](Cc2ccccc2)C(=O)N[C@@H](Cc2c[nH]c3ccccc23)C(=O)N[C@@H](CCCCN)C(=O)N[C@@H](Cc2ccc(O)cc2)C(=O)N1)C(=O)O` showed an inhibition constant Ki in experiment [1] of 245 nM. The EC50 in experiment [3] is 105 nM. Moreover, the Activity in experiment [2] was 51%.

Usually Ki stands for the equilibrium dissociation constant of an inhibitor or competing ligand from its target. A high value points to weaker binding. The EC50 is the concentration needed to bring the measured effect to its halfway point.
